Measured values published in ChEMBL document CHEMBL1157830, “Terpenoids and a flavonoid glycoside from Acacia pennata leaves as hedgehog/GLI-mediated transcriptional inhibitors” (J Nat Prod, 2010).
Active and inactive are the calls of the source. The rule behind the calls is not given here.

Tests used:
[1] = Inhibition of Hh/GLI1-mediated transcription in human HaCaT cells expressing T-Rex system by luciferase reporter gene assay; assay type: cell-based
Outline: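 HaCaT-GLI1-Luc cells (exogenous GLI1 under tetracycline control, T-REx) seeded at 2 × 10^5 per well. Compounds added after 12 h tetracycline induction, at 0.05% DMSO. GLI-dependent luciferase activity and cell viability read at the same time. n = 3, SD.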

PANC-1 [2] = test: Cytotoxicity against human PANC1 cells after 24 hrs by fluorimetric microculture cytotoxicity assay; assay type: functional, cell-based; conditions: PANC-1, 24 h
Outline: (§1)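 Cells plated at 1 × 10^4 per well in RPMI + 10% FBS and preincubated 24 h at 37 °C. Medium then replaced with fresh medium containing a range of compound concentrations at 0.05% DMSO. After 24 h exposure, proliferation measured by fluorometric microculture cytotoxicity assay (FMCA). n = 3, SD; IC50 reported.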

DU-145 = test: Cytotoxicity against human DU145 cells after 24 hrs by fluorimetric microculture cytotoxicity assay; assay type: functional, cell-based; conditions: DU-145, 24 h; outline: as §1
[3] = Cytotoxicity against mouse C3H10T1/2 cells after 24 hrs by fluorimetric microculture cytotoxicity assay; assay type: cell-based; conditions: C3H 10T1/2, 24 h; outline: as §1
HaCaT [4] = test: Inhibition of Hh/GLI1-mediated PTCH protein expression in human HaCaT cells expressing T-Rex system after 24 hrs by Western blot; assay type: cell-based
Outline: (§2)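 HaCaT cells carrying tetracycline-inducible exogenous GLI1 plated at 2 × 10^6 per 10 cm dish for 12 h at 37 °C, then induced with 1 µg/mL tetracycline for 12 h. Medium removed and compounds added at various concentrations for 24 h. Lysates in Tris/NaCl/deoxycholate/EDTA buffer with protease inhibitor run on 5% and 12.5% SDS-PAGE. Immunoblot for PTCH, BCL-2 and GLI1 with ECL detection.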

HaCaT [5] = test: Inhibition of Hh/GLI1-mediated Bcl2 protein expression in human HaCaT cells expressing T-Rex system after 24 hrs by Western blot; assay type: cell-based; outline: as §2
PANC-1 [6] = test: Inhibition of Hh/GLI1-mediated PTCH protein expression in human PANC1 cells after 24 hrs by Western blot; assay type: cell-based
Outline: (§3)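 PANC1 cells treated with compounds at various concentrations for 24 h. Lysates run on SDS-PAGE, transferred to PVDF and blocked 1 h in TBST with 5% milk. Primary antibodies (PTCH, BCL-2) 1 h at room temperature, secondary 1 h, then ECL detection. Same procedure as for the HaCaT blots.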

PANC-1 [7] = test: Inhibition of Hh/GLI1-mediated Bcl2 protein expression in human PANC1 cells after 24 hrs by Western blot; assay type: cell-based; outline: as §3
PANC-1 [8] = test: Inhibition of Hh/GLI1-mediated PTCH mRNA expression in human PANC1 cells at 0.2 uM after 24 hrs by RT-PCR; assay type: cell-based
Outline: (§4)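 PANC1 cells treated, with untreated cells as control. Ptch mRNA was reverse transcribed with a two-step qRT-PCR kit and quantified by real-time PCR: 50 °C for 2 min, 95 °C for 2 min, then 40 cycles of 95 °C for 15 s and 60 °C for 30 s. Expression was compared with the untreated control.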

PANC-1 [9] = test: Inhibition of Hh/GLI1-mediated PTCH mRNA expression in human PANC1 cells at 0.4 uM after 24 hrs by RT-PCR; assay type: cell-based; outline: as §4
PANC-1 [10] = test: Inhibition of Hh/GLI1-mediated PTCH mRNA expression in human PANC1 cells at 4 uM after 24 hrs by RT-PCR; assay type: cell-based
Outline: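 Ptch mRNA from treated and untreated PANC1 cells reverse-transcribed with a two-step qRT-PCR kit. Real-time PCR: 50 °C 2 min, 95 °C 2 min, then 40 cycles of 95 °C 15 s and 60 °C 30 s. Compared with an untreated control; cyclopamine included as positive control.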

PANC-1 [11] = test: Inhibition of Hh/GLI1-mediated PTCH mRNA expression in human PANC1 cells at 2 and 4 uM after 24 hrs by RT-PCR

Row | SMILES | IC50 [1] [µM] | IC50 (PANC-1 [2]) [µM] | IC50 (DU-145) [µM] | IC50 [3] [µM] | inhibition (HaCaT [4]) | inhibition (HaCaT [5]) | inhibition (PANC-1 [6]) | inhibition (PANC-1 [7]) | inhibition (PANC-1 [8]) | inhibition (PANC-1 [9]) | inhibition (PANC-1 [10]) | inhibition (PANC-1 [11])
1 | CC1=C(C)[C@@]2(C)CCCC(C)(C)[C@@H]2CC1 | 13.5 | 15.1 | 23.2 | > 100 | Dose-dependent effect | Dose-dependent effect | Dose-dependent effect | Dose-dependent effect | – | – | – | –
2 | CC1=C2C[C@H]3[C@@H](CC=C4C[C@@H](O)CC[C@@]43C)[C@@H]2CC[C@]12O[C@@H]1C[C@H](C)CN[C@H]1[C@H]2C | – | – | – | – | – | – | – | – | Active | Active | – | –
3 | COC(=O)[C@]1(C)CCC[C@]2(C)c3cc4occc4c(C)c3C[C@@H](OC(C)=O)[C@@H]12 [TAEPEENIN D] | 1.6 | 3.2 | 3.4 | > 100 | Dose-dependent effect | Dose-dependent effect | Dose-dependent effect | Dose-dependent effect | – | – | Active | Active
